ChEMBL document CHEMBL3872252, “New bithiazolyl hydrazones: Novel synthesis, characterization and antitubercular evaluation” (Bioorg Med Chem Lett, 2017)
≈ marks a conversion by molar mass, not a printed value.

How the values were obtained:
[1] = Antitubercular activity against Mycobacterium tuberculosis H37Ra ATCC 25177 dormant stage infected in human THP1 cells measured on day 12 by nitrate reductase assay; type: functional, THP-1; details: ATCC 25177, 288 h
[2] = Antitubercular activity against Mycobacterium tuberculosis H37Ra ATCC 25177 active stage infected in human THP1 cells measured on day 8 by nitrate reductase assay; type: functional, THP-1; details: ATCC 25177, 192 h
[3] = Antitubercular activity against Mycobacterium tuberculosis H37Ra ATCC 25177 active stage measured on day 8 by XTT reduction menadione based two-fold dilution assay; type: functional; details: ATCC 25177, 192 h
In short: (§1)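 M. tuberculosis H37Ra ATCC 25177 was exposed to 0.7–100 μg/mL in two-fold steps (0.7, 1.5, 3.1 … 100). Active stage was read after 8 days and dormant stage after 12 days of incubation. Inhibition was read by XTT reduction menadione assay (XRMA), absorbance 470 nm. MIC90 is the concentration giving ≥90% inhibition (µg/mL).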

[4] = Antitubercular activity against Mycobacterium tuberculosis H37Ra ATCC 25177 dormant stage measured on day 12 by XTT reduction menadione based two-fold dilution assay; type: functional; details: ATCC 25177, 288 h; in short: as §1
[5] = Antitubercular activity against Mycobacterium bovis BCG ATCC 35743 active stage measured on day 8 by nitrate reductase based two-fold dilution assay; type: functional, Mycobacterium bovis BCG str. ATCC 35743; details: Mycobacterium tuberculosis variant bovis BCG, ATCC 35743, 192 h
[6] = Antitubercular activity against Mycobacterium bovis BCG ATCC 35743 dormant stage measured on day 12 by nitrate reductase based two-fold dilution assay; type: functional, Mycobacterium bovis BCG str. ATCC 35743; details: Mycobacterium tuberculosis variant bovis BCG, ATCC 35743, 288 h
[7] = Cytotoxicity against human THP1 cells by MTT assay; type: toxicity, cell-based, THP-1; details: for GI50: THP1 cells; for GI90: thp-1
[8] = Cytotoxicity against human MCF7 cells by MTT assay; type: toxicity, cell-based; details: for GI50: MCF7 cells; for GI90: mcf7
[9] = Cytotoxicity against human HCT116 cells by MTT assay; type: toxicity, cell-based, HCT-116; details: for GI50: HCT116 cells; for GI90: hct-116
[10] = Selectivity index, ratio of GI50 for human MCF7 cells to MIC90 for Mycobacterium tuberculosis H37Ra ATCC 25177 active stage; type: toxicity, cell-based; details: read-out: Selectivity Index
In short: (§2)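 Cytotoxicity was measured on human MCF-7, HCT116 and THP-1 cells by MTT assay, with paclitaxel as reference. GI50 is the concentration inhibiting 50% of cell growth. The selectivity index is GI50 for the given cell line divided by MIC90 for the given mycobacterial strain and stage.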

[11] = Selectivity index, ratio of GI50 for human MCF7 cells to MIC90 for Mycobacterium tuberculosis H37Ra ATCC 25177 dormant stage; type: toxicity, cell-based; details: read-out: Selectivity Index
In short: (§3)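 Cytotoxicity was measured on human MCF-7, HCT116 and THP-1 cells by MTT assay, with paclitaxel as reference. The selectivity index is GI50 for the given cell line divided by MIC90 for the given mycobacterial strain and stage.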

[12] = Selectivity index, ratio of GI50 for human MCF7 cells to MIC90 for Mycobacterium bovis BCG ATCC 35743 active stage; type: toxicity, cell-based; details: read-out: Selectivity Index; in short: as §2
[13] = Selectivity index, ratio of GI50 for human MCF7 cells to MIC90 for Mycobacterium bovis BCG ATCC 35743 dormant stage; type: toxicity, cell-based; details: read-out: Selectivity Index; in short: as §3
[14] = Selectivity index, ratio of GI50 for human HCT116 cells to MIC90 for Mycobacterium tuberculosis H37Ra ATCC 25177 active stage; type: toxicity, cell-based, HCT-116; details: read-out: Selectivity Index; in short: as §2
[15] = Selectivity index, ratio of GI50 for human HCT116 cells to MIC90 for Mycobacterium tuberculosis H37Ra ATCC 25177 dormant stage; type: toxicity, cell-based, HCT-116; details: read-out: Selectivity Index; in short: as §3
[16] = Selectivity index, ratio of GI50 for human HCT116 cells to MIC90 for Mycobacterium bovis BCG ATCC 35743 active stage; type: toxicity, cell-based, HCT-116; details: read-out: Selectivity Index; in short: as §2
[17] = Selectivity index, ratio of GI50 for human HCT116 cells to MIC90 for Mycobacterium bovis BCG ATCC 35743 dormant stage; type: toxicity, cell-based, HCT-116; details: read-out: Selectivity Index; in short: as §3
[18] = Selectivity index, ratio of GI50 for human THP1 cells to MIC90 for Mycobacterium tuberculosis H37Ra ATCC 25177 active stage; type: toxicity, cell-based, THP-1; details: read-out: Selectivity Index; in short: as §2
[19] = Selectivity index, ratio of GI50 for human THP1 cells to MIC90 for Mycobacterium tuberculosis H37Ra ATCC 25177 dormant stage; type: toxicity, cell-based, THP-1; details: read-out: Selectivity Index; in short: as §3
[20] = Selectivity index, ratio of GI50 for human THP1 cells to MIC90 for Mycobacterium bovis BCG ATCC 35743 active stage; type: toxicity, cell-based, THP-1; details: read-out: Selectivity Index; in short: as §2
[21] = Selectivity index, ratio of GI50 for human THP1 cells to MIC90 for Mycobacterium bovis BCG ATCC 35743 dormant stage; type: toxicity, cell-based, THP-1; details: read-out: Selectivity Index; in short: as §3
[22] = system: Escherichia coli; assay: Growth inhibition of Escherichia coli at 30 ug/ml; type: functional; details: read-out: GI
[23] = system: Escherichia coli; assay: Growth inhibition of Escherichia coli at 10 ug/ml; type: functional; details: read-out: GI
[24] = system: Escherichia coli; assay: Growth inhibition of Escherichia coli at 3 ug/ml; type: functional; details: read-out: GI
In short: (§4)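 Screened against Gram-negative E. coli and P. aeruginosa and Gram-positive S. aureus and B. subtilis. Compound was tested at 3 µg/ml, and the read-out is percent growth inhibition.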

[25] = system: Pseudomonas aeruginosa; assay: Growth inhibition of Pseudomonas aeruginosa at 30 ug/ml; type: functional; details: read-out: GI
[26] = system: Pseudomonas aeruginosa; assay: Growth inhibition of Pseudomonas aeruginosa at 10 ug/ml; type: functional; details: read-out: GI
[27] = system: Pseudomonas aeruginosa; assay: Growth inhibition of Pseudomonas aeruginosa at 3 ug/ml; type: functional; details: read-out: GI; in short: as §4
[28] = system: Staphylococcus aureus; assay: Growth inhibition of Staphylococcus aureus at 30 ug/ml; type: functional; details: read-out: GI
[29] = system: Staphylococcus aureus; assay: Growth inhibition of Staphylococcus aureus at 10 ug/ml; type: functional; details: read-out: GI
[30] = system: Staphylococcus aureus; assay: Growth inhibition of Staphylococcus aureus at 3 ug/ml; type: functional; details: read-out: GI; in short: as §4
[31] = system: Bacillus subtilis; assay: Growth inhibition of Bacillus subtilis at 30 ug/ml; type: functional; details: read-out: GI
[32] = system: Bacillus subtilis; assay: Growth inhibition of Bacillus subtilis at 10 ug/ml; type: functional; details: read-out: GI
[33] = system: Bacillus subtilis; assay: Growth inhibition of Bacillus subtilis at 3 ug/ml; type: functional; details: read-out: GI; in short: as §4

Compound	MIC90 [1] [µg/mL]	MIC90 [2] [µg/mL]	IC50 [3] [µg/mL]	MIC90 [3] [µg/mL]	IC50 [4] [µg/mL]	MIC90 [4] [µg/mL]	IC50 [5] [µg/mL]	MIC90 [5] [µg/mL]	IC50 [6] [µg/mL]	MIC90 [6] [µg/mL]	GI50 [7] [µg/mL]	GI90 [7] [µg/mL]	GI50 [8] [µg/mL]	GI90 [8] [µg/mL]	GI50 [9] [µg/mL]	GI90 [9] [µg/mL]	selectivity ratio [10]	selectivity ratio [11]	selectivity ratio [12]	selectivity ratio [13]	other results
C/C(=N\Nc1nc(-c2ccccc2)cs1)c1sc(-c2ccccc2)nc1C	12 (≈ 30.7 µM)	15.6 (≈ 39.9 µM)	0.17 (≈ 0.435 µM)	9.46 (≈ 24.2 µM)	0.98 (≈ 2.51 µM)	12.8 (≈ 32.7 µM)	8.75 (≈ 22.4 µM)	21.2 (≈ 54.3 µM)	7.95 (≈ 20.4 µM)	18.7 (≈ 47.9 µM)	> 100	> 100	> 100	> 100	> 100	> 100	11	8	5	5	selectivity ratio [14]: 11; selectivity ratio [15]: 8; selectivity ratio [16]: 5; selectivity ratio [17]: 5; selectivity ratio [18]: 11; selectivity ratio [19]: 8; selectivity ratio [20]: 5; selectivity ratio [21]: 5; inhibition of growth at 30 µg/mL [22]: 78.5%; inhibition of growth at 10 µg/mL [23]: 56.6%; inhibition of growth at 3 µg/mL [24]: 17.5%; inhibition of growth at 30 µg/mL [25]: 78.2%; inhibition of growth at 10 µg/mL [26]: 53.8%; inhibition of growth at 3 µg/mL [27]: 10.2%; inhibition of growth at 30 µg/mL [28]: 77.2%; inhibition of growth at 10 µg/mL [29]: 53.6%; inhibition of growth at 3 µg/mL [30]: 11.6%; inhibition of growth at 30 µg/mL [31]: 75.5%; inhibition of growth at 10 µg/mL [32]: 50.1%; inhibition of growth at 3 µg/mL [33]: 4.82%
C/C(=N\Nc1nc(-c2ccc(C)cc2)cs1)c1sc(C)nc1C	82.8 (≈ 242 µM)	74.3 (≈ 217 µM)	11.1 (≈ 32.3 µM)	> 100	8.35 (≈ 24.4 µM)	65.8 (≈ 192 µM)	17.9 (≈ 52.4 µM)	54.8 (≈ 160 µM)	9.67 (≈ 28.2 µM)	83.2 (≈ 243 µM)	> 100	> 100	> 100	> 100	> 100	> 100	1	2	1	10	selectivity ratio [14]: 1; selectivity ratio [15]: 2; selectivity ratio [16]: 1; selectivity ratio [17]: 10; selectivity ratio [18]: 1; selectivity ratio [19]: 2; selectivity ratio [20]: 1; selectivity ratio [21]: 10; inhibition of growth at 30 µg/mL [22]: 73.7%; inhibition of growth at 10 µg/mL [23]: 83.3%; inhibition of growth at 3 µg/mL [24]: 79.8%; inhibition of growth at 30 µg/mL [25]: 72.8%; inhibition of growth at 10 µg/mL [26]: 83.5%; inhibition of growth at 3 µg/mL [27]: 79.6%; inhibition of growth at 30 µg/mL [28]: 72%; inhibition of growth at 10 µg/mL [29]: 82.4%; inhibition of growth at 3 µg/mL [30]: 78.6%; inhibition of growth at 30 µg/mL [31]: 69.9%; inhibition of growth at 10 µg/mL [32]: 81%; inhibition of growth at 3 µg/mL [33]: 76.9%
COc1ccc(-c2csc(N/N=C(\C)c3sc(C)nc3C)n2)cc1	46.2 (≈ 129 µM)	48.2 (≈ 135 µM)	0.88 (≈ 2.45 µM)	74.1 (≈ 207 µM)	1.24 (≈ 3.46 µM)	20.5 (≈ 57.2 µM)	7.37 (≈ 20.6 µM)	67.3 (≈ 188 µM)	8.41 (≈ 23.5 µM)	24 (≈ 67.1 µM)	> 100	> 100	> 100	> 100	> 100	> 100	1	5	1	12	selectivity ratio [14]: 1; selectivity ratio [15]: 5; selectivity ratio [16]: 1; selectivity ratio [17]: 12; selectivity ratio [18]: 1; selectivity ratio [19]: 5; selectivity ratio [20]: 1; selectivity ratio [21]: 12; inhibition of growth at 30 µg/mL [22]: 69.2%; inhibition of growth at 10 µg/mL [23]: 74.3%; inhibition of growth at 3 µg/mL [24]: 74.4%; inhibition of growth at 30 µg/mL [25]: 67.8%; inhibition of growth at 10 µg/mL [26]: 73.5%; inhibition of growth at 3 µg/mL [27]: 73.6%; inhibition of growth at 30 µg/mL [28]: 67.2%; inhibition of growth at 10 µg/mL [29]: 72.7%; inhibition of growth at 3 µg/mL [30]: 72.8%; inhibition of growth at 30 µg/mL [31]: 64.7%; inhibition of growth at 10 µg/mL [32]: 70.6%; inhibition of growth at 3 µg/mL [33]: 70.7%
